Hsp70 act: Hsp70 transcriptional activators, primary screen, cell-based, HeLa, Hsp70 promoter luciferase, luminescence, 10 µM; 200,000 tested, 0.04% active; HeLa Hsp70 promoter luciferase reporter; scaled: vehicle 0, proteasome-inhibitor control 100%; activation, % at 10 µM; AID 1203, 2008;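 active = activation above the mean across all tested compounds plus 3 SD, cutoff set per campaign, cut at about 5.5% in these data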;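 note: 100% = MG132 at 30 µM as the positive control and 0% = DMSO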
b-catenin transl: modulators of beta-catenin nuclear translocation, primary screen, imaging, HeLa cells, immunofluorescence, high-content; nuclear translocation activity, % at 5 µM; 190,000 tested, 0.3% active;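 active = nuclear translocation activity above 50% at 5 µM, with a well cell count of 50 or more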;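 note: per-cell ratio of nuclear to cytoplasmic median beta-catenin stain intensity; plate controls were DMSO negative control for no effect and GSK-3 inhibitor IX positive control for full effect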
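Test system: human HeLa cell line; Doses: 5 µM primary, 0.02–20 µM confirmation; Incubation: 24 h compound exposure, 37°C; Detection: beta-catenin immunofluorescence imaging with DAPI; Read-out: beta-catenin nuclear/cytoplasmic ratio, % activation.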
MT stabilizer: microtubule stabilizers in HeLa cells, primary screen, imaging, high-content imaging; 200,000 tested, 0.83% active; % tubulin-high responders, % at 10 µM; AID 2205, 2009; HeLa tubulin immunostaining HCS, 24 h; share of cells brighter than vehicle mean+2SD;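 active = plate Z-score above 3 for both tubulin-high and condensed-nucleus cell shares, with cell loss under 80%, at 10 µM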;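 note: anti alpha tubulin signal scored within the nucleus-defined area of each cell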
Autophagy HCS: autophagy modulators in MEF cells, primary screen, imaging, high-content, MEF GFP-LC3. MEF GFP-LC3 puncta imaging; test concentration mostly 10 µM. calls only at 10 µM (by protocol). 190,000 tested, 0.98% active;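 active = percentage of spot-positive cells more than 3 SD above its plate mean, without a fluorescence outlier flag or 80% toxicity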;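 note: spot-positive cell cutoff set from DMSO-treated cells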
Dynein transport: inhibitors of GR-EGFP nuclear translocation, primary screen, dynein cargo transport inhibitor project, imaging, high-content, 3617.4 mouse cells | 220,000 tested, 0.47% active | test concentration mostly 20 µM; stimulated with dexamethasone, 1 µM; active compounds read low | z-score, hits read low | AID 1381, 2008;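 active = plate z-score of nuclear minus cytoplasmic receptor signal below a set negative limit, without overly bright fluorescence or cell loss, cut at about -3.5 in these data, passing the limit was not always enough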;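 note: z-score of nuclear minus cytoplasmic ring GR-EGFP intensity difference per well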
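Medium: Induction medium lacking tetracycline, stripped serum | Probe or stimulus: 1.0 µM final dexamethasone stimulus | Schedule: 48 h induction, then 1 h compound, then 30 min agonist, 37 °C | Signal: Automated 10x imaging of fixed Hoechst-stained cells | Evaluation: Per-cell GR-EGFP intensity, nucleus versus surrounding cytoplasmic ring, well-averaged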
* hit, by the source's call; i = inactive; . = no result given; + = active, no number. Only some compounds are listed: those with a hit (about 2.1% of all), similar ones and a draw of the others.

SMILES	Hsp70 act	b-catenin transl	MT stabilizer	Autophagy HCS	Dynein transport
COC(=O)c1sc2ccccc2c1-n1cccc1C(=O)C(=O)Nc1ccc(F)cc1	0	0	3	i	0.013
COC(=O)c1cccc(NC(=O)Nc2ccccc2OC)c1	0	0	5	i	0.67
COc1cccc(OC)c1OCCCCN1CCC(Cc2ccccc2)CC1	0	-3	1	i	1.1
Cc1ccc(/C=N/NC(=O)c2cc(C3CC3)nc3ccccc23)o1	0	28	23*	i	0.28
COc1cc(/C=N/NC(=O)c2nc(-c3ccccc3)n(-c3ccccc3)n2)ccc1O	0	-1	3	i	0.9
COCCNC(=O)c1cc(-c2ccccc2OC)on1	0	3	31*	.	0.11
CCN(CC)CC(=O)Nc1ccc2c(c1)Nc1ccccc1CC2	0	19	31*	i	-0.9
Cc1cccc(CN2C(=O)c3ccccc3Sc3ccc(C(=O)NCCN4CCOCC4)cc32)c1	0	2	3	i	-0.099
O=C(CSc1nc(-c2ccco2)cc(C(F)(F)F)n1)Nc1ccc2c(c1)CCC2	0	3	47*	i	-0.61
O=[N+]([O-])c1cc(-c2ncccn2)c([N+](=O)[O-])s1	0	0	3	i	-3.9*
CC(=O)CCc1ccc(OCCCCN2CCC(Cc3ccccc3)CC2)cc1	0	0	4	+	-0.26
CNc1ccc(Br)cc(C(=O)/C=C/c2ccc(Cl)cc2Cl)c1=O	0	1	9.3*	i	-3.3
CCOC(=O)c1nn(-c2cccc(OC)c2)c2nc(Nc3ccccc3)cc(=O)n12	0	.	2	+	0.6
Cc1ccc(NC(=O)CSc2nc(-c3ccco3)cc(C(F)(F)F)n2)cc1C	0	28	49*	i	-0.29
COc1cccc(N/C(SC)=C(/C#N)C(N)=O)c1	0	-1	22*	i	-0.27
COc1ccc(C(C)=O)cc1COc1ccc(F)cc1	0	1	3	i	-1.5
NC(=O)c1ccc(NC(=O)CSc2nnc(-c3ccncc3)n2Cc2ccco2)cc1	.	-1	.	.	0.15
COCCn1c(-c2ccc(Br)cc2)csc1=Nc1cccnc1	0	-1	1	i	-0.89
NS(=O)(=O)c1cccc(NC(=O)c2cccnc2Oc2ccccc2)c1	.	-3	.	.	0.55
CC(C)n1c(C(=O)OCC(=O)NCc2ccc3c(c2)OCO3)cc2occc21	0	-2	2	i	-0.041
Cc1nn(-c2ccccc2)c(C)c1/C=N/NC(=O)c1cc(-c2ccc(Cl)s2)[nH]n1	0	119*	16*	i	1.2
COc1cc(C(=O)Nc2ccc3c(c2)CCN3C(C)=O)cc(OC)c1OC	0	0	22*	i	-0.25
COc1ccc(C(=O)N(C)C2CCN(C)CC2)cc1S(=O)(=O)Nc1cc(Cl)ccc1Cl	.	-3	.	.	-0.11
COc1cccc(N2CCN(C(=O)c3[nH]c(C)c(C(C)=O)c3C)CC2)c1	0	60*	29	i	-0.63
Cc1ccnc(SCc2cc(=O)c(OC(=O)c3ccc(Cl)c([N+](=O)[O-])c3)co2)n1	0	0	4	i	-0.95
SMILES	Hsp70 act	b-catenin transl	MT stabilizer	Autophagy HCS	Dynein transport
Cc1ccc(NS(=O)(=O)c2cccc(C(=O)Nc3c(C)n(C)n(-c4ccccc4)c3=O)c2)cc1	.	-2	.	.	1.4
O=C(N/N=C\c1cn(-c2ccccc2)nc1-c1ccccc1)c1ccc2c(c1)OCO2	0	0	3	i	-0.37
COc1ccc(NC(=O)c2c(Cl)n(C)c3ccccc23)cc1	0	3	49*	i	0.2
COC(C[C@H]1O[C@H]1[C@@H](O)[C@@H](C)OCc1ccccc1)OC	.	0	.	.	-0.87
COc1ccc(NC(=O)c2cccnc2N2CCOCC2)cc1	0	-5	2	i	0.24
COc1cccc(N2CC(O)=C(c3nc4ccccc4c(=O)[nH]3)C2=N)c1	0	109*	26*	+	-0.13

Bioassay records from PubChem BioAssay.
